Assay: Toxicity liver stage against HepG2, at 10uM
Type: cell-based
Design: test concentration 10 uM, cell line HepG2-A16-CD81EGFP
Details: human, HepG2-A16-CD81EGFP cells; read-out: INHIBITION
How it was run: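 Uninfected HepG2-A16-CD81EGFP cells, 3 × 10^3 per well, 1536-well, plated on prespotted compound at 10 μM final, parasite-free screening media added to match infected plates; puromycin 10 μM positive, DMSO 0.5% negative; run in parallel with 48 h PbLuc assay at 37 °C, 5% CO2; viability by CellTiter-Glo luminescence, normalized to controls.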

SMILES | cytotoxicity at 10 µM
CCN(CC)S(=O)(=O)c1cc(Br)ccc1OC | 0.58%
Cc1ccc(CN2CC[C@H](c3nnc(-c4ccco4)o3)C2)cc1 | -2.25%
Cc1cccc2c1nc1n2[C@@H](CNC(=O)Cc2ccccc2)COC1 | -5.12%
COCC(=O)N1CCN(S(=O)(=O)c2ccccc2)[C@@H](C(=O)OC)C1 | 1.03%
CSCC(C)(O)CNS(=O)(=O)c1cccc(Cl)c1 (centres undefined) | -0.396%
O=C(c1cscn1)N1CCC2(CCCN(CCOc3ccccc3)C2)C1 (centres undefined) | 1.38%
COCCCN1CC2(CCCCN2C(C)=O)CC1=O (centres undefined) | 16.3%
Cc1ncnc2c1CCN(C(=O)c1ccsc1)CC2 | -0.443%
CCN(CC)CC1CN(Cc2ccco2)Cc2nccn2C1 (centres undefined) | -139%
COC(=O)CNC(=O)CSCc1nc(O)c2cc(C)sc2n1 | 1.45%
COCCN(Cc1ccoc1)C(=O)c1ccccc1Cl | 9.12%
CCOc1ccc(-n2nnc(C(=O)O)c2-c2ccccn2)cc1 | -9.31%
CNC(=O)[C@@]12CCC3(CCN(S(C)(=O)=O)CC3)[C@@H]1CN(S(C)(=O)=O)C2 | -16.1%
O=C(c1ccsc1)N1C[C@@H]2C[C@@H](c3nnc(C4CC4)o3)O[C@@H]2C1 | -6.15%
CO[C@@H]1CC[C@H]2[C@H]1OCCN2C(=O)C1=CCCC1 | -6.34%
COCCCNC(=O)C(C)n1cc(Br)cn1 (centres undefined) | 12.2%
Cc1cc2[nH]c(O)nc2cc1NCc1ccccc1 | 16%
Cc1cc(C(=O)N(C)Cc2cccs2)nc(N2CCCC2)n1 | 7.85%
CC1CCC(NC(=O)c2nn(C)cc2I)CC1 (centres undefined) | 11.8%
CC(C)c1[nH]c2ncccc2c1CN1CCN(S(=O)(=O)N(C)C)CC1 | 3.33%
CN(C)S(=O)(=O)N1CCC(c2ccncc2)CC1 | -27.6%
c1ccc(N2CCOC(Cc3cccnc3)C2)cc1 (centres undefined) | -26.3%
CCn1cc(NC(=O)N2CCN(CCSc3ccccc3)CC2)cn1 | -0.095%

SMILES | cytotoxicity at 10 µM
CC(c1cccc(Cl)c1)N1CCN(S(C)(=O)=O)CC1 (centres undefined) | 1.81%
CS(=O)(=O)c1ccc(NCc2ccc(F)cc2)cn1 | 8.08%
N#Cc1cc(S(N)(=O)=O)ccc1N1CCN(c2ccccc2)CC1 | -3.54%
O=c1cc(CN(CCO)C2CC2)nc2ccccn12 | -1.05%
CN(C)C(=O)Cc1ccc(NCc2nccn2C)cc1 | -8.73%
CCCN(Cc1cnn(C)c1)S(=O)(=O)c1ccc(F)c(C#N)c1 | 6.69%
OCc1cccc(CNCc2cccc3c2OCCO3)c1 | 4.25%
CC(O)CN1CCC(CNCc2cn(-c3ccccc3)nn2)CC1 (centres undefined) | 3.31%
N#Cc1ccnc(N2CCN(C3CCOC3=O)CC2)c1 (centres undefined) | -1.98%
Cc1cc(C(=O)NCC(O)CN2CCCC2=O)ccc1F (centres undefined) | 5.24%
Cc1nc(CN2CCN(CCCc3nc4ccccc4o3)CC2)no1 | 9.13%
Cc1nc(CN2CCN(CCCc3ccccc3)CC2)no1 | 11.7%
Cc1noc(C(C)N(C)Cc2ccco2)n1 (centres undefined) | 6.6%
O=C(NCCc1cccnc1)NC1CCOC2(CCCCC2)C1 (centres undefined) | -16.3%
CC(C)N(CCNC(=O)N1CCCC(N(C)C)C1)C1CC1 (centres undefined) | -0.211%
COCCC(=O)N1CCC(Nc2ncc(Cl)cn2)CC1 | -6.74%
Cc1ccc(NS(=O)(=O)c2ccc(C#N)cc2)c(CN(C)C)c1 | -8.51%
COc1ccc(Oc2ccc(CNC(=O)C3CCS(=O)(=O)C3)cn2)cc1 (centres undefined) | -2.22%
CC(=O)NCCC(=O)NCCCOc1c(C)cccc1C | -4.81%
CN(C)c1nccc(CNC(=O)NC(C)(C)C)n1 | -7.36%
CCN(CC1CN(Cc2ccccn2)CCO1)c1cccnn1 (centres undefined) | -6.95%
CC(=O)Nc1ccc(CN2CCOC2=O)cc1 | -6.24%
Cc1cccc(NCC(=O)Nc2cc(F)ccc2F)c1C(N)=O | 7.53%

SMILES | cytotoxicity at 10 µM
CCc1nc(CN(C)C2CCN(Cc3nc(C4CC4)no3)C2)no1 (centres undefined) | 14.9%
COc1ncc(C)cc1NC(=O)COc1ccccc1F | -9.52%
Cc1cc(N2CCCC2Cn2nc(C)cc2C)n2ncnc2n1 (centres undefined) | -2.74%
CCOc1nnc(CN(Cc2ccccc2)CC(O)c2ccco2)s1 (centres undefined) | -1.57%
Cn1nnnc1SCCC(=O)NCC(C)(C)c1ccccc1F | 5.68%
CN(C)C1CN(C(=O)Nc2cccc(OC(F)F)c2)C1 | -0.317%
N#Cc1cnc(NCc2ccc(C(=O)NC3CC3)cc2)c(Cl)c1 | -0.18%
Brc1cnc(NCc2ccccc2N2CCOCC2)nc1 | 1.3%
Fc1cccc2[nH]c(CN3CCn4c(nnc4C4CC4)C3)nc12 | -5.07%
O=C(c1c(O)cnc2ccccc12)N1CCN(CC(F)F)CC1 | -2.22%
CC(NC(=O)N1CCN(c2cccs2)CC1)c1ccc(C#N)cc1 (centres undefined) | 11.4%
CN(CC(C)(C)O)C(=O)Nc1ccc(F)c(-n2cccc2)c1 | -9.3%
COc1cccc(CN(C)Cc2ccc(C#N)cc2)c1OC | -8.34%
CN(C)CCn1c(=O)oc2ccc(NC(=O)c3cc(Cl)c[nH]3)cc21 | 6.79%
NS(=O)(=O)CCNC(=O)c1ccc(-c2ccc(F)cc2)cc1F | -3.62%
CC(COc1ccc(F)cc1F)NC(=O)NCCN1CCOCC1 (centres undefined) | -10.9%
CN(C)C(=O)N1CCCC2(CCN(c3ccsc3)C2=O)C1 (centres undefined) | -72.5%
Cc1nc(N(C)C)ncc1C(=O)NCCc1csc(-c2cnccn2)n1 | -5%
CCC[C@@H]1CN(c2cncc(C(=O)N3CCOCC3)n2)C[C@H]1N(C)C | 4.63%
COc1cccc(Cn2ncnc2CCSC)c1 | -1.22%
Cc1noc(C)c1CCCNC(=O)C1CCN(C(C)C)CC1 | -7.01%
COc1cc(N2C[C@@H](C)[C@](O)(C3CC3)C2)ncn1 | -0.714%
CC(C)c1noc(C2CCCN2S(=O)(=O)N2CCCCCC2)n1 (centres undefined) | 4.73%

SMILES | cytotoxicity at 10 µM
CCCN1CCN(C(=O)Nc2ccccc2Cl)[C@H]2CS(=O)(=O)C[C@H]21 | 1.54%
CC(C)NS(=O)(=O)c1cc(C(=O)O)cc(-c2ccccc2CO)c1 | 0.555%
COCCNS(=O)(=O)c1cccc2c1CN(C(=O)c1cnccn1)CC2 | -0.432%
Cc1noc(-c2ccc(N3CCCC(C(=O)c4nccn4C)C3)nc2)n1 (centres undefined) | -6.58%
CC(C)(O)CCc1ccc(C(=O)NCC2CCCOC2)cc1 (centres undefined) | 0.445%
Cc1nccn1CCN(C)C(=O)c1cn(-c2ccccc2)nn1 | -0.651%
Cc1nc2sccn2c1C(=O)N1CCc2c(nc(N)[nH]c2=O)C1 | -3.22%
Cc1ccccc1C(C(=O)NCCSC(F)(F)F)N(C)C (centres undefined) | 8.25%
O=C(NCc1ccco1)c1cc(N2CC[C@@H](O)C2)ccn1 | -2.93%
CN(C)C(=O)N1CCN(Cc2ccccc2)[C@@H]2CS(=O)(=O)C[C@@H]21 | -12.6%
CCn1c(CN2CCCC2)nnc1C1CCN(Cc2ccc(C)o2)CC1 | -14.8%
CCOCC(O)CN1CCN(C(=O)c2cccc(OC)c2)CC1 (centres undefined) | -0.874%
CC(=O)N1CCCC(C(=O)NCCOc2cc(C)cc(C)c2)C1 (centres undefined) | -3.43%
Cc1ccc(CNC(=O)Nc2nccs2)cn1 | -23.8%
CC(C)c1nc(CN2CCOC(Cn3cncn3)C2)cs1 (centres undefined) | -4.39%
N#Cc1ccc(CN2CCCCC2Cn2cccn2)cc1 (centres undefined) | -8.96%
NC(=O)c1cccc(C(=O)N2CCCC(n3ccnc3)C2)c1 (centres undefined) | -14%
CC(C)c1noc(CN2CCN(C(=O)c3cccc(F)c3)CC2)n1 | -4.27%
Cc1nn(C)c(N(C)C)c1CNCc1cccc(Cn2ccnc2)c1 | -12%
CCS(=O)(=O)N1CCC(NC(=O)c2ccccc2O)CC1 | -7.27%
Cc1ccc2oc(C(=O)N3CCCC(n4cccn4)C3)cc2n1 (centres undefined) | -3.89%
CCCc1nc(CN2CCCC2c2cnn(C)c2)cs1 (centres undefined) | 0.441%
Cc1nc(C)n(CC2CCCN2CCOc2ccc(F)cc2)n1 (centres undefined) | 3.06%

SMILES | cytotoxicity at 10 µM
CN1CCOC(CNC(=O)Cc2coc(-c3ccccc3)n2)C1 (centres undefined) | -25.1%
CN(Cc1ccc(N(C)C)cc1)C(=O)NCc1nnc2n1CCC2 | -21%
Cn1c(C2CC2)nc2c1CCN(CC(=O)Nc1ccncc1)C2 | -11.8%
CC1CN(C)CCN1Cc1cccc(C(=O)N(C)C)c1 (centres undefined) | -0.192%
CC(C)n1ccnc1CN1CCCN(C(=O)CC2CCCO2)CC1 (centres undefined) | -12.8%
CS(=O)(=O)c1ccc(CNc2nccc(C(F)(F)F)n2)cc1 | -23.2%
COCCOc1cccc(C(=O)N2CCCCC2c2nccs2)c1 (centres undefined) | -9.5%
Cc1ccc(OCCN(C)C(C)c2cccc(S(N)(=O)=O)c2)cc1 (centres undefined) | -29.3%
Cc1ccoc1C(=O)NC1CCN(C(=O)Nc2ccccn2)CC1 | 1.97%
CCc1nc(C2CCCN(C(=O)c3ccc(OC)cc3)C2)no1 (centres undefined) | -15.6%
Cc1cnc(C(=O)Nc2cc(F)ccc2OCC2CCCO2)cn1 (centres undefined) | -4.83%
CC(O)CN1CCN(C(=O)c2cccc3[nH]ncc23)CC1 (centres undefined) | -20.5%
CCc1cnc(CN(C(C)=O)C2CCN(CCc3cnn(C)c3)C2)o1 (centres undefined) | -5.85%
O=C(CN1CCCCC1Cn1cncn1)NCc1ccccn1 (centres undefined) | -4.02%
Cc1nc(C)c(C(=O)OCCNc2ncccc2C#N)s1 | -7.32%
CNC(=O)[C@@H]1CN(C(=O)C2CCC2)C[C@H]1c1ccnc(N2CCCC2)n1 | -3.21%
COc1cccc(N2C(=O)CC3(CCCNC3)C2=O)c1 (centres undefined) | 1.52%
Oc1cc(C2CCNCC2)nc(-c2ccsc2)n1 | 4.06%
Cc1cc(CN2CC[C@H]3C(=O)N(c4ccccc4)CCO[C@H]3C2)no1 | -5.59%
CS(=O)(=O)N[C@@H]1CCO[C@]2(CCN(CC3CCOCC3)C2)C1 | -132%
CC(=O)c1cc(CN2C[C@@H]3CC[C@H]2CN(Cc2c(C)noc2C)C3)cs1 | -1.43%
CNc1nc2cn(CCc3ccccc3)c(=O)c-2c[nH]1 | 7.77%
